Experimental findings from ChEMBL document CHEMBL1125826, “Synthesis and biological activity of 5-amino- and 5-hydroxyquinolones, and the overwhelming influence of the remote N1-substituent in determining the structure-activity relationship” (1991) are described below.

Format in all cases: functional
One assay concerns Enterobacter cloacae. Description: Antibacterial activity was determined against gram negative organism, Enterobacter cloacae MA2646. As to conditions: Enterobacter cloacae; read-out: MIC.
The test system of a further assay is Pseudomonas aeruginosa. The experiment in a line: Antibacterial activity was determined against gram negative organism, Pseudomonas aeruginosa UI-18. As to conditions: Pseudomonas aeruginosa; read-out: MIC. The method in brief: (§1)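 MIC (µg/mL) by standard microtitration against a panel of 10 Gram-positive and Gram-negative organisms; values averaged from multiple experiments.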

For assay [1], the system named is Streptococcus pyogenes. Description: The in vivo potency was determined in female charles river CD-1 mice infected with Streptococcus pyogenes after peroral administration. The following applies: Streptococcus pyogenes, po; read-out: PD50. An outline of the steps:
(§2)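 Acute lethal systemic infection in female CD-1 mice, 16 mice per route; single dose given orally by gavage at the time of challenge; median protective dose (PD50, mg/kg) determined.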

For assay [2], the system named is Bacteria. Description: Antibacterial activity was determined against gram negative organism, Providencia rettgeri. M1771. As to conditions: Bacteria; read-out: MIC. An outline of the steps: as §1
Assay [3] concerns Escherichia coli. Description: The in vivo potency was determined in female charles river CD-1 mice infected with Escherichia coli after peroral administration. The following applies: Escherichia coli, po; read-out: PD50. The method in brief:
as §2

In assay [4] the target is DNA gyrase (Escherichia coli) (UniProt P0AES6+P0AES4). Description: Minimum inhibitory concentration against Escherichia coli DNA-gyrase in supercoiling assay.
In assay [5] the test system is Bacteria. The experiment in a line: MIC ratio measured as the mean MICs of gram-positive bacteria. An outline of the steps:
(§3)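 Geometric mean of the microtitration MICs (µg/mL) over the Gram-negative organisms, and separately over the Gram-positive organisms, of the 10-strain panel; individual MICs averaged from multiple experiments.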

The test system of assay [6] is Staphylococcus aureus. The experiment in a line: Antibacterial activity was determined against gram positive organism, Staphylococcus aureus UC76. The method in brief:
as §1

For assay [7], the system named is Escherichia coli. The experiment in a line: Antibacterial activity was determined against gram negative organism, Escherichia coli vogel. As to conditions: Escherichia coli; read-out: MIC. An outline of the steps: as §1
The test system of assay [8] is Bacteria. Description: MIC ratio measured as the mean MICs of gram-negative bacteria. An outline of the steps: as §3
In a further assay the test system is Streptococcus pneumoniae. The experiment in a line: Antibacterial activity was determined against gram positive organism, Streptococcus pneumoniae SV-1. As to conditions: Streptococcus pneumoniae; read-out: MIC. The method in brief: as §1
Assay [9] concerns Staphylococcus aureus. Description: Antibacterial activity was determined against gram positive organism, Staphylococcus aureus H228. The following applies: Staphylococcus aureus; read-out: MIC. An outline of the steps: as §1
For assay [10], the system named is Escherichia coli. Description: The in vivo potency was determined in female charles river CD-1 mice infected with Escherichia coli after sc administration. The following applies: Escherichia coli, sc; read-out: PD50. An outline of the steps: (§4)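 Acute lethal systemic infection in female CD-1 mice, 16 mice per route; single subcutaneous dose given at the time of challenge; median protective dose (PD50, mg/kg) determined.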

A further assay concerns Klebsiella pneumoniae. Description: Antibacterial activity was determined against gram negative organism, Klebsiella pneumoniae MGH-2. The following applies: Klebsiella pneumoniae; read-out: MIC. An outline of the steps: as §1
For assay [11], the system named is Streptococcus pyogenes. The experiment in a line: Antibacterial activity was determined against gram positive organism, Streptococcus pyogenes C203. As to conditions: Streptococcus pyogenes; read-out: MIC. The method in brief:
as §1

A further assay deals with Enterococcus faecalis. The experiment in a line: Antibacterial activity was determined against gram positive organism, Streptococcus faecalis MGH-2. As to conditions: Enterococcus faecalis; read-out: MIC. An outline of the steps:
as §1

The test system of assay [12] is Streptococcus pyogenes. Description: The in vivo potency was determined in female charles river CD-1 mice infected with Streptococcus pyogenes after sc administration. As to conditions: Streptococcus pyogenes, sc; read-out: PD50. An outline of the steps: as §4
Setting [13] is: Staphylococcus aureus, read-out: MIC.

Structures are written as SMILES. Converted amounts (≈) assume the structure as drawn.

Turning to `Nc1c(F)c(N2CCC(N)C2)cc2c1c(=O)c(C(=O)O)cn2C1CC1` (stereo not given), the MIC with Enterobacter cloacae was 0.013 µg/mL (≈ 0.0375 µM); with Pseudomonas aeruginosa, 0.4 µg/mL (≈ 1.15 µM); in the assay with Bacteria [2], 0.05 µg/mL (≈ 0.144 µM); in assay [4], 2 µg/mL (≈ 5.77 µM); with Staphylococcus aureus [6] (setting [13]) it was 0.025 µg/mL (≈ 0.0722 µM); with Escherichia coli [7] it was 0.013 µg/mL (≈ 0.0375 µM). Also, the MIC was found to be 0.025 µg/mL (≈ 0.0722 µM) in the assay on Streptococcus pneumoniae; 0.1 µg/mL (≈ 0.289 µM) in the assay with Staphylococcus aureus [9]; 0.025 µg/mL (≈ 0.0722 µM) in the assay with Klebsiella pneumoniae; 0.05 µg/mL (≈ 0.144 µM) in the assay with Streptococcus pyogenes [11]; 0.05 µg/mL (≈ 0.144 µM) in the assay on Enterococcus faecalis. The ED50 in the assay on Streptococcus pyogenes [1] turned out to be 110 mg/kg; in the assay on Escherichia coli [3], 8 mg/kg; with Escherichia coli [10], 0.7 mg/kg; with Streptococcus pyogenes [12] it was 6 mg/kg. In addition, the “Geometric mean MIC over Gram-positive bacteria (µg/mL)” value in the assay on Bacteria [5] is recorded as 0.044. The Geometric mean MIC over Gram-negative bacteria (µg/mL) in the assay on Bacteria [8] was determined as 0.038.

On to `CC1CN(c2cc3c(cc2F)c(=O)c(C(=O)O)cn3C2CC2)CCN1` (stereo not given), for which the MIC with Enterobacter cloacae turned out to be 0.025 µg/mL (≈ 0.0724 µM); in the assay on Pseudomonas aeruginosa it was 0.4 µg/mL (≈ 1.16 µM); with Bacteria [2], 0.1 µg/mL (≈ 0.29 µM); in assay [4], 0.5 µg/mL (≈ 1.45 µM); in the assay on Staphylococcus aureus [6] (setting [13]), 0.1 µg/mL (≈ 0.29 µM); with Escherichia coli [7], 0.025 µg/mL (≈ 0.0724 µM). Moreover, the MIC with Streptococcus pneumoniae was 0.2 µg/mL (≈ 0.579 µM); in the assay with Staphylococcus aureus [9], 0.4 µg/mL (≈ 1.16 µM); with Klebsiella pneumoniae it was 0.05 µg/mL (≈ 0.145 µM); in the assay with Streptococcus pyogenes [11], 0.2 µg/mL (≈ 0.579 µM); in the assay on Enterococcus faecalis, 0.4 µg/mL (≈ 1.16 µM). Moreover, the ED50 turned out to be 39 mg/kg in the assay with Streptococcus pyogenes [1], 1 mg/kg in the assay with Escherichia coli [3], 0.4 mg/kg in the assay on Escherichia coli [10] and 12 mg/kg in the assay on Streptococcus pyogenes [12]. In the assay on Bacteria [5], the “Geometric mean MIC over Gram-positive bacteria (µg/mL)” value was 0.23. Further, the Geometric mean MIC over Gram-negative bacteria (µg/mL) with Bacteria [8] turned out to be 0.066.

In the case of `CC1CN(c2cc3c(cc2F)c(=O)c(C(=O)O)cn3C2CC2)CC(C)N1` (stereo not given), the MIC with Enterobacter cloacae was determined as 0.025 µg/mL (≈ 0.0696 µM); with Pseudomonas aeruginosa, 0.4 µg/mL (≈ 1.11 µM); in the assay with Bacteria [2], 0.2 µg/mL (≈ 0.556 µM); in assay [4], 1 µg/mL (≈ 2.78 µM); in the assay on Staphylococcus aureus [6] (setting [13]) it was 0.05 µg/mL (≈ 0.139 µM); in the assay with Escherichia coli [7], 0.025 µg/mL (≈ 0.0696 µM). Moreover, the MIC came to 0.2 µg/mL (≈ 0.556 µM) with Streptococcus pneumoniae; 0.2 µg/mL (≈ 0.556 µM) with Staphylococcus aureus [9]; 0.05 µg/mL (≈ 0.139 µM) in the assay with Klebsiella pneumoniae; 0.2 µg/mL (≈ 0.556 µM) in the assay with Streptococcus pyogenes [11]; 0.2 µg/mL (≈ 0.556 µM) with Enterococcus faecalis. The ED50 with Streptococcus pyogenes [1] was 15 mg/kg; with Escherichia coli [3], 0.7 mg/kg; in the assay on Escherichia coli [10], 0.4 mg/kg; in the assay on Streptococcus pyogenes [12] it was 12 mg/kg. Besides, in the assay with Bacteria [5], the “Geometric mean MIC over Gram-positive bacteria (µg/mL)” value is recorded as 0.15. In addition, the Geometric mean MIC over Gram-negative bacteria (µg/mL) with Bacteria [8] amounted to 0.076.

Consider `CC1CN(c2c(F)c(O)c3c(=O)c(C(=O)O)cn(C4CC4)c3c2F)CCN1` (stereo not given), for which the MIC with Enterobacter cloacae was 0.1 µg/mL (≈ 0.264 µM); in the assay on Pseudomonas aeruginosa, 1.6 µg/mL (≈ 4.22 µM); in the assay on Bacteria [2], 0.2 µg/mL (≈ 0.527 µM); in assay [4], 0.5 µg/mL (≈ 1.32 µM); in the assay on Staphylococcus aureus [6] (setting [13]), 0.1 µg/mL (≈ 0.264 µM); in the assay with Escherichia coli [7], 0.05 µg/mL (≈ 0.132 µM). The MIC in the assay on Streptococcus pneumoniae is 0.4 µg/mL (≈ 1.05 µM); with Staphylococcus aureus [9] it was 0.8 µg/mL (≈ 2.11 µM); with Klebsiella pneumoniae, 0.2 µg/mL (≈ 0.527 µM); with Streptococcus pyogenes [11], 0.4 µg/mL (≈ 1.05 µM); in the assay on Enterococcus faecalis it was 0.8 µg/mL (≈ 2.11 µM). The ED50 in the assay with Streptococcus pyogenes [1] is above 50 mg/kg; in the assay with Escherichia coli [3], 2 mg/kg; with Escherichia coli [10], 0.8 mg/kg; in the assay with Streptococcus pyogenes [12], above 50 mg/kg. The “Geometric mean MIC over Gram-positive bacteria (µg/mL)” value with Bacteria [5] is reported as 0.4. In addition, the Geometric mean MIC over Gram-negative bacteria (µg/mL) with Bacteria [8] worked out at 0.2.

Regarding `CC1CN(c2cc3c(c(N)c2F)c(=O)c(C(=O)O)cn3C2CC2)CCN1` (stereo not given), the MIC is 0.025 µg/mL (≈ 0.0694 µM) in the assay on Enterobacter cloacae; 0.4 µg/mL (≈ 1.11 µM) with Pseudomonas aeruginosa; 0.1 µg/mL (≈ 0.277 µM) in the assay with Bacteria [2]; 0.5 µg/mL (≈ 1.39 µM) in assay [4]; 0.05 µg/mL (≈ 0.139 µM) in the assay with Staphylococcus aureus [6] (setting [13]); 0.013 µg/mL (≈ 0.0361 µM) in the assay on Escherichia coli [7]. Also, the MIC in the assay with Streptococcus pneumoniae was 0.1 µg/mL (≈ 0.277 µM); in the assay on Staphylococcus aureus [9], 0.2 µg/mL (≈ 0.555 µM); with Klebsiella pneumoniae, 0.025 µg/mL (≈ 0.0694 µM); with Streptococcus pyogenes [11] it was 0.2 µg/mL (≈ 0.555 µM); in the assay with Enterococcus faecalis, 0.2 µg/mL (≈ 0.555 µM). The ED50 in the assay on Streptococcus pyogenes [1] was found to be 66 mg/kg; in the assay on Escherichia coli [3] it was 2 mg/kg; with Escherichia coli [10] it was 0.4 mg/kg; in the assay on Streptococcus pyogenes [12] it was 21 mg/kg. The “Geometric mean MIC over Gram-positive bacteria (µg/mL)” value in the assay with Bacteria [5] came out at 0.13. Moreover, in the assay on Bacteria [8], the Geometric mean MIC over Gram-negative bacteria (µg/mL) worked out at 0.058.

With `CCNCC1CCN(c2c(F)c(N)c3c(=O)c(C(=O)O)cn(C4CC4)c3c2Cl)C1` (stereo not given), the MIC in the assay with Enterobacter cloacae came out at 0.2 µg/mL (≈ 0.473 µM); in the assay on Pseudomonas aeruginosa, 1.6 µg/mL (≈ 3.78 µM); with Bacteria [2] it was 0.8 µg/mL (≈ 1.89 µM); in assay [4] it was 1 µg/mL (≈ 2.36 µM); in the assay with Staphylococcus aureus [6], 0.025 µg/mL (≈ 0.0591 µM); in the assay with Escherichia coli [7], 0.1 µg/mL (≈ 0.236 µM). The MIC with Streptococcus pneumoniae was found to be 0.025 µg/mL (≈ 0.0591 µM); in the assay on Staphylococcus aureus [9], 0.1 µg/mL (≈ 0.236 µM); in the assay with Klebsiella pneumoniae, 0.4 µg/mL (≈ 0.946 µM); in the assay on Streptococcus pyogenes [11], 0.025 µg/mL (≈ 0.0591 µM); in the assay with Enterococcus faecalis it was 0.1 µg/mL (≈ 0.236 µM). For the same compound, the ED50 was found to be 31 mg/kg in the assay with Streptococcus pyogenes [1], 32 mg/kg in the assay on Escherichia coli [3], 3 mg/kg with Escherichia coli [10] and 4 mg/kg with Streptococcus pyogenes [12].
